What was measured:
[1] = target: D(2) dopamine receptor (Rattus norvegicus, UniProt P61169); assay: Displacement of [3H]spiperone from dopamine D2 receptor of rat striatal membranes; assay type: cell membranes, Membrane
Summary of the method: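 Rat striatal membranes (0.3–1.0 mg protein/mL) were incubated with 0.1 nM [3H]spiperone in Tris-HCl buffer (pH 7.1) containing 120 mmol/L NaCl, 5 mmol/L KCl, 1 mmol/L CaCl2, 1 mmol/L MgCl2 and 0.1% ascorbic acid, at 37 °C for 15 min. Bound ligand was separated by filtration with three ice-cold washes. Nonspecific binding was defined with 1 mmol/L (+)-butaclamol. IC50 (50% inhibition of binding) came from 5–10 concentrations, each in triplicate.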

[2] = target: 5-hydroxytryptamine receptor 1A (Homo sapiens) (UniProt P08908); assay: Effective dose against 5-HT1a receptor
[3] = Inhibition of 5-hydroxytryptamine 1D receptor
[4] = Inhibition of 5-hydroxytryptamine 2A receptor
[5] = Inhibition of hydroxytryptamine 2C receptor
[6] = target: T1, Adrenergic receptor alpha-1 (Homo sapiens, UniProt P35348+P25100+P35368); assay: Inhibition of Alpha-1 adrenergic receptor; assay type: protein assay
T1 sequence (P35348 whole entry): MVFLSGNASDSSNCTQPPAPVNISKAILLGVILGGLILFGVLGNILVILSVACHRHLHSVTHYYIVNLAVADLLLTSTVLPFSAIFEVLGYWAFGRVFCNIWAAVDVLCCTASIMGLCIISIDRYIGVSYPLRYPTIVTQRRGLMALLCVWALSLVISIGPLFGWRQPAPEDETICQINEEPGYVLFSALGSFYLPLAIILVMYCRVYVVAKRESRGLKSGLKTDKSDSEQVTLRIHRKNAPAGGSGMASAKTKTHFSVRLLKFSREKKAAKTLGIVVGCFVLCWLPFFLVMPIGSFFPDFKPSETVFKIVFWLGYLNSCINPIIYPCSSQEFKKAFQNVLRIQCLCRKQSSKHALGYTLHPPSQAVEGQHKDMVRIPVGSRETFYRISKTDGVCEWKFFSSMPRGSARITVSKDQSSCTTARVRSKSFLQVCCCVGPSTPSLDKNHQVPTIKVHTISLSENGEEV
T1 sequence (P25100 whole entry): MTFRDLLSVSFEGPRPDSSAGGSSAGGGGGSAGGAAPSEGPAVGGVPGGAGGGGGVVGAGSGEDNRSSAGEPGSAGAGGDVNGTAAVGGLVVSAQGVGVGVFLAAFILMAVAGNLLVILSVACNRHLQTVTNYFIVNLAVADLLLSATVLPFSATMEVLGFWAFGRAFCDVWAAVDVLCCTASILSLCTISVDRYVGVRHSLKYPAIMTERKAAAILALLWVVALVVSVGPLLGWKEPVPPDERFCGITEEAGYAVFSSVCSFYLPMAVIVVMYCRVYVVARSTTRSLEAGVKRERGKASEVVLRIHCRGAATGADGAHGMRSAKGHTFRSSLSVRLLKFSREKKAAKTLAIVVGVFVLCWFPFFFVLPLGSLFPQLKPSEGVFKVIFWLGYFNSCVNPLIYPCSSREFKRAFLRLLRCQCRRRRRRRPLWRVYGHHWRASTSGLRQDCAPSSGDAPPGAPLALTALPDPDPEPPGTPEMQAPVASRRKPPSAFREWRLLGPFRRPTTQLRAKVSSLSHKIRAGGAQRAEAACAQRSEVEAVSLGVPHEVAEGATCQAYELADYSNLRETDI
T1 sequence (P35368 whole entry): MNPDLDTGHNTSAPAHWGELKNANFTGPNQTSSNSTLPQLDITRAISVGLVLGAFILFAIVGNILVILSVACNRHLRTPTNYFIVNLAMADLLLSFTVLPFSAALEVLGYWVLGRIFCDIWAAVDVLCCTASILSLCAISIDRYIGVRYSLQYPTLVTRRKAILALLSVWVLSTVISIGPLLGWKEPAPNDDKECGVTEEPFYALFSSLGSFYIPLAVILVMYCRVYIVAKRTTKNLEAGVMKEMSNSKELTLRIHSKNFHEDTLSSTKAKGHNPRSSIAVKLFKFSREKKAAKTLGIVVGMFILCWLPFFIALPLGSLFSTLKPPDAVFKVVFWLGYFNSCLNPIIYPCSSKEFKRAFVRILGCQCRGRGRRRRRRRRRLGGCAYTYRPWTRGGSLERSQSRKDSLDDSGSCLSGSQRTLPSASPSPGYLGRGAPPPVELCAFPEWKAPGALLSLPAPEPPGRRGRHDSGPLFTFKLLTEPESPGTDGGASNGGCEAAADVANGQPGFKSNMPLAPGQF

[7] = target: T2, Adrenergic receptor alpha-2 (Homo sapiens, UniProt P08913+P18825+P18089); assay: Inhibition of Alpha-2 adrenergic receptor; assay type: protein assay
T2 sequence (P08913 whole entry): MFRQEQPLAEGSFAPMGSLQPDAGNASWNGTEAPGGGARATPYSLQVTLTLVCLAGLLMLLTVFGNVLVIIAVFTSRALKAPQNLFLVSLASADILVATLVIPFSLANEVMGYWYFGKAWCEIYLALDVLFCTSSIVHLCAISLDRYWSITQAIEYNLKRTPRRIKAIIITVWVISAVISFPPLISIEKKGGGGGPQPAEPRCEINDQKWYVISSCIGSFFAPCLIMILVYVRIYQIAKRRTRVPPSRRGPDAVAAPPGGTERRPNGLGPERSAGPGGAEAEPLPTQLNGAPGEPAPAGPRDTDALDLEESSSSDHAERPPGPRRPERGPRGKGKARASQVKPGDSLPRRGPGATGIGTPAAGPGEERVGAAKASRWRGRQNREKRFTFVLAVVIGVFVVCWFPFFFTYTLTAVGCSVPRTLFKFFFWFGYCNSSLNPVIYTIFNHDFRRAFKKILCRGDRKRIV
T2 sequence (P18825 whole entry): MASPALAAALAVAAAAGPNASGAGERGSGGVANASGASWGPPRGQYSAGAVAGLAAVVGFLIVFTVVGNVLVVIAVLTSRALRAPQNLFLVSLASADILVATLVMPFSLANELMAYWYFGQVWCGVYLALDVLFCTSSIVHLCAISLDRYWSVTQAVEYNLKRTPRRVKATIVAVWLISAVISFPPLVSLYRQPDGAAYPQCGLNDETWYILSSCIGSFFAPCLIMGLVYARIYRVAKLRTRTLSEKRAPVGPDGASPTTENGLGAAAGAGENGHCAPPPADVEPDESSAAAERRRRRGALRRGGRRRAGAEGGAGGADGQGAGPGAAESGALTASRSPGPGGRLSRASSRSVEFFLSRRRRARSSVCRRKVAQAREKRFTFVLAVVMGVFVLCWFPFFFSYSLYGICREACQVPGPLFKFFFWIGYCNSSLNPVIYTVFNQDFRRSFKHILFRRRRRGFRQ
T2 sequence (P18089 whole entry): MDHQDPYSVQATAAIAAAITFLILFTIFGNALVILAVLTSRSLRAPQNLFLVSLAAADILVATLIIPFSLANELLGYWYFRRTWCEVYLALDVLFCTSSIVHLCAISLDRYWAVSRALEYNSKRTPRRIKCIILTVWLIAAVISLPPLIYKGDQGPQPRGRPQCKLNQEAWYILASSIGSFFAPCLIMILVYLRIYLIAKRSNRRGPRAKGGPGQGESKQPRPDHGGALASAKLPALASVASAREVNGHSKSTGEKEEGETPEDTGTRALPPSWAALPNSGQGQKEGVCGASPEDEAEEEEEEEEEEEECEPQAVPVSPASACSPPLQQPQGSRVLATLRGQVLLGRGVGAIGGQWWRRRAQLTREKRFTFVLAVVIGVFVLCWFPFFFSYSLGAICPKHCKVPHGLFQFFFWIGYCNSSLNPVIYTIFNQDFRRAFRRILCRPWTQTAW

[8] = Inhibition of Histamine H1 receptor
[9] = target: 5-hydroxytryptamine receptor 1A (Homo sapiens) (UniProt P08908); assay: Effective dose against 5-hydroxytryptamine 1A receptor
[10] = target: T3, 5-hydroxytryptamine receptor 1A (Rattus norvegicus, UniProt P19327); assay: Inhibition of 8-OH DPAT bindign to rat hydroxytryptamine 1A receptor in hippocampal membranes
T3 sequence (P19327 whole entry): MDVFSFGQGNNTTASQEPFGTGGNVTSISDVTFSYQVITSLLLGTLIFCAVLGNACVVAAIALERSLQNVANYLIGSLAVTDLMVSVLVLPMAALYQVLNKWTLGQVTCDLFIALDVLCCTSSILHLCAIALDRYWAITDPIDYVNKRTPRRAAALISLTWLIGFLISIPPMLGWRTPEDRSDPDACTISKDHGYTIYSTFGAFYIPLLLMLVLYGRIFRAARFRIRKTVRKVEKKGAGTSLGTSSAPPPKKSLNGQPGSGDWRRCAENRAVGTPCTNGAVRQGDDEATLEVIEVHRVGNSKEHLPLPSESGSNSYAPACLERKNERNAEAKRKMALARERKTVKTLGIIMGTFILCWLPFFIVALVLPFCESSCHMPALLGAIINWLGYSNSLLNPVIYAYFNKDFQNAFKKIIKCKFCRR

[11] = Inhibition of 5-hydroxytryptamine 2C receptor

Chain of D(2) dopamine receptor (P61169 whole entry): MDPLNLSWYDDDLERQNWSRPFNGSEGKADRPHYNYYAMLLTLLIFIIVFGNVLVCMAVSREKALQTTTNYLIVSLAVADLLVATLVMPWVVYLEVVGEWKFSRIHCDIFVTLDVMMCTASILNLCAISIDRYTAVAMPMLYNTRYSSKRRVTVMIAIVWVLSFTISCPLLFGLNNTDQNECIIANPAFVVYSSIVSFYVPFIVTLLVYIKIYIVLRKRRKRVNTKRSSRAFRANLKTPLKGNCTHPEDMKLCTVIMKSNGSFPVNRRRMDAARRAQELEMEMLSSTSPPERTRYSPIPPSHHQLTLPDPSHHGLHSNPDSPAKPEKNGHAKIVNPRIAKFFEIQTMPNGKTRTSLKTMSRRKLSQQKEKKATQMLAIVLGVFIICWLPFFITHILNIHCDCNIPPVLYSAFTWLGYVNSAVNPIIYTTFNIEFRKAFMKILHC
Chain of 5-hydroxytryptamine receptor 1A (Homo sapiens) (P08908 whole entry, looked up): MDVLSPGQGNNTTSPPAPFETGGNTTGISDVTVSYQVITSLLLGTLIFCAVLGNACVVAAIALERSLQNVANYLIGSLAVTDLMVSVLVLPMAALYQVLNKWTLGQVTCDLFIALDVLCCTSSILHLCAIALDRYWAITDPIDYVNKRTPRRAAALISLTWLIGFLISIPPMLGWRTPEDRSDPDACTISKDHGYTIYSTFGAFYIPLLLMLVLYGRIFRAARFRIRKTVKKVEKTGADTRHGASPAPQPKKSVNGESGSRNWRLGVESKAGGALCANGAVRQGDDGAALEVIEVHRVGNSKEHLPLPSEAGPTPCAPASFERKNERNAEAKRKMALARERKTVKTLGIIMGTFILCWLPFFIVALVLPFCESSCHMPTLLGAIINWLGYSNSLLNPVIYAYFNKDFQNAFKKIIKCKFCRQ

| Structure (SMILES) | IC50 [1] | ED50 [2] | IC50 [3] | IC50 [4] | IC50 [5] | IC50 [6] | IC50 [7] | IC50 [8] | ED50 [9] | IC50 [10] | IC50 [11] |
| --- | --- | --- | --- | --- | --- | --- | --- | --- | --- | --- | --- |
| NC(=O)c1ccc(N2CCN(CCCCc3c[nH]c4ccc(C(N)=O)cc34)CC2)cc1 | > 850 nM | 4.7 nM | – | – | – | – | – | – | – | – | – |
| COc1ccc(N2CCN(CCCCc3c[nH]c4ccc(OC)cc34)CC2)cc1 | 420 nM | – | > 10000 nM | 750 nM | 4000 nM | 1000 nM | 7000 nM | 41 nM | – | – | – |
| NC(=O)c1ccc2[nH]cc(CCCCN3CCN(c4ccc5c(c4)CCCO5)CC3)c2c1 | 100 nM | – | – | – | – | – | – | – | 0.07 nM | 0.5 nM | – |
| COc1ccc(N2CCN(CCCCc3c[nH]c4ccc(C(N)=O)cc34)CC2)cc1 | 140 nM | – | – | 220 nM | – | 700 nM | 2000 nM | 1000 nM | – | 0.09 nM | – |
| NC(=O)c1ccc2[nH]cc(CCCCN3CCN(c4ccc5c(c4)OCO5)CC3)c2c1 | 22 nM | – | 400 nM | 240 nM | – | 100 nM | 900 nM | 19 nM | – | 0.4 nM | 800 nM |
